Assay results published in ChEMBL document CHEMBL5385869, “Novel 4-aminoquinolines: Synthesis, inhibition of the Mycobacterium tuberculosis enoyl-acyl carrier protein reductase, antitubercular activity, SAR, and preclinical evaluation” (Eur J Med Chem, 2023).
In brackets after ≈: the same amount, converted by molar mass. Several values for one entry are separate records, joined by “and”; a condition that tells them apart may be missing. Identical values can stand only once.

How the values were obtained:
[1] = system: Mycobacterium tuberculosis; assay: Antibacterial activity against pan-sensitive Mycobacterium tuberculosis H37Rv ATCC 27294 measured after 7 days by resazurin dye based assay; assay type: functional; conditions: H37Rv ATCC 27294, 168 h, time 7 day
Procedure, shortened: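 Resazurin reduction microplate assay (REMA) in Middlebrook 7H9 broth with 10% ADC and 5% DMSO. Compounds come from 2 mg/mL DMSO stocks and are 2-fold serially diluted, top concentration 0.08–40 μg/mL depending on solubility. MIC is the lowest concentration preventing the blue-to-pink colour change. Three independent experiments; the reported value is the modal or the highest value.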

[2] = molecular target: T1, Enoyl-[acyl-carrier-protein] reductase [NADH] (Mycobacterium tuberculosis) (UniProt P9WGR1); assay: Binding affinity to recombinant Mycobacterium tuberculosis InhA assessed as change in enthalpy at 2 mM in presence of NADH by Spectrofluorophotometry
T1 sequence (whole entry): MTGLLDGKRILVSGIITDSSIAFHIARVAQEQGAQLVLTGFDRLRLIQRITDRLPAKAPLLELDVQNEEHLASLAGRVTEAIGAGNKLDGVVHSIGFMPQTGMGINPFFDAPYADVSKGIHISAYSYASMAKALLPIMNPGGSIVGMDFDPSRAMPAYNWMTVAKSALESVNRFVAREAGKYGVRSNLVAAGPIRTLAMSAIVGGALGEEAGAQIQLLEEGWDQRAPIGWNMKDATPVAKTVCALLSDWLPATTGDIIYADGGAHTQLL

[3] = molecular target: T1, Enoyl-[acyl-carrier-protein] reductase [NADH] (Mycobacterium tuberculosis); assay: Binding affinity to recombinant Mycobacterium tuberculosis InhA assessed as change in entropy at 2 mM in presence of NADH by Spectrofluorophotometry
[4] = molecular target: T1, Enoyl-[acyl-carrier-protein] reductase [NADH] (Mycobacterium tuberculosis); assay: Binding affinity to recombinant Mycobacterium tuberculosis InhA assessed as gibbs free energy change at 2 mM in presence of NADH by Spectrofluorophotometry
[5] = system: Mycobacterium tuberculosis; assay: Antibacterial activity against MDR Mycobacterium tuberculosis clinical isolate PE-003 measured after 7 days by resazurin dye based assay; assay type: functional; conditions: PE-003, 168 h, time 7 day

## CCOC(=O)c1ccc2nc(C)cc(Nc3ccc(N4CCCCC4)cc3)c2c1
[1]
  MIC: 12.8 µM (≈ 4.99 µg/mL)
[2]
  deltaH: -23.3 kcal/mol
[3]
  deltaS: -54.5 cal/mol/K
[4]
  deltaG: -7.1 kcal/mol
[5]
  MIC: 2.5 µg/mL and 6.4 µM
